Bioassay records: PubChem BioAssay, several laboratories
Rows were chosen to be rich in hits. Some 5.1% of all compounds tested hit in one or more screens of this group.
STAT1 inh – STAT1 signaling inhibitors, primary screen, cell-based, HTS, luciferase reporter; NIH 3T3 STAT1-luciferase reporter, IFN-gamma, luminescence; inhibition, % at 5.5 µM; 0.35% of 200,000 active;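 active means inhibition above a set limit, the mean inhibition across all tested compounds plus 3 SD, cut at about 34% in these data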;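 further: 0% = IFN-gamma with DMSO and 100% = IFN-gamma with 300 µM nifuroxazide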
STAT3 blocker – IL-6 driven STAT3 reporter inhibitors, primary screen, U3A cells, luciferase, luminescence, MLSCN library; inhibition, % at 5.5 µM; IL-6 STAT3-luciferase reporter; host cell line lacks STAT1; 0.89% of 190,000 active;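 active means inhibition above the mean inhibition across all screened compounds plus 3 SD, cut at about 44% in these data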;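 further: 0% = DMSO only wells and 100% = 100 µM nifuroxazide control wells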
STAT3 act – IL-6 driven STAT3 reporter potentiators, primary screen, U3A cells, luciferase, luminescence, MLSCN library | IL-6 STAT3-luciferase reporter; 100% = signal with IL-6 EC80 alone | activation (% of control), % at 5.6 µM | 0.91% of 190,000 active | AID 871, 2007;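 active means activation above the screen-wide mean of compound activation plus 3 SD, cut at about 130% in these data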;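 further: 0% = background luminescence of wells with medium and substrate only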
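Test system: STAT3-luciferase reporter U3A cells; Detection: reporter luminescence signal; Times: 1 h compound pre-exposure, 6 h IL-6 stimulation, 37 °C; Benchmarks: IL-6-only high control; Also added: IL-6 stimulus at 33 ng/mL final.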
STAT1 act – STAT1 signaling activators, primary screen, cell-based, HTS, luciferase reporter; NIH 3T3 STAT1-luciferase reporter, IFN-gamma, luminescence; 100% = IFN-gamma alone, no compound; activation (% of control), % at 5.5 µM; 2.6% of 200,000 active; AID 932, 2007;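 active means activation above the screen-wide mean activation plus 3 SD, cut at about 130% in these data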;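 further: raw ratio to IFN-gamma control signal so 100% means no change and 0% no light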
APP 5'UTR act – activators of APP 5'UTR luciferase reporter, primary screen, SH-SY5Y cells; SH-SY5Y APP 5'UTR luciferase reporter, luminescence; zero percent = DMSO vehicle wells; activation, % at 2 µM; 1% of 190,000 active; AID 1276, 2008;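 active means activation above a set limit, based on mean plus 3 SD of controls, cut at about 140% in these data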
NF-kB expr up – activators of NF-kB expression in neurons, primary screen, cell-based, HTS | 1.6% of 190,000 active | fold change at 12.5 µM | human neuronal cells, NF-kB reporter expression; stronger effect = higher value | AID 1239, 2008; in the data active means fold change above about 3.3
An asterisk follows results filed as active.

Cc1cc(C(=O)O)ccc1-n1c(C)cc(/C=C(/C#N)C(=O)Nc2ccccc2)c1C was read as STAT1 inh 1, STAT3 blocker 4, STAT3 act 100, STAT1 act 97, APP 5'UTR act 26 and NF-kB expr up 0.96.
Screening Cc1cc(N2C(=O)C3C4CCC(C4)C3C2=O)no1 (configuration not stated) returned STAT1 inh -3, STAT3 blocker 7, STAT3 act 99, STAT1 act 100, APP 5'UTR act 9 and NF-kB expr up 1.
For CC(C)CC(=O)NCCCCc1ccccc1 the results were STAT1 inh -3, STAT3 blocker 8, STAT3 act 94, STAT1 act 102, APP 5'UTR act 22 and NF-kB expr up 1.2.
For O=C(CCS(=O)(=O)c1ccccc1)Nc1ccc2c(c1)OCO2 the results were STAT1 inh -37, STAT3 blocker -15, STAT3 act 113, STAT1 act 136*, APP 5'UTR act -2 and NF-kB expr up 2.2.
Screening Clc1ccc(-c2nnc(CCc3ccccc3)o2)c(Cl)c1 returned STAT1 inh -41, STAT3 blocker 1, STAT3 act 103, STAT1 act 137*, APP 5'UTR act 62 and NF-kB expr up 2.5.
Screening CCOC(=O)c1sc(=NC(=O)c2ccccc2)n(C)c1C returned STAT1 inh -41, STAT3 blocker -28, STAT3 act 132, STAT1 act 138*, APP 5'UTR act 180* and NF-kB expr up 6.7*.
`CCOC(=O)/C(=C/C=C1\Sc2ccccc2N1CC)C(C)=O` gave STAT1 inh -5, STAT3 blocker 21, STAT3 act 83, STAT1 act 104, APP 5'UTR act -10 and NF-kB expr up 0.5.
For Cn1c(Cl)cnc1C1CC(=O)c2cc(Cl)ccc2O1 (configuration not stated) the results were STAT1 inh -3, STAT3 blocker 4, STAT3 act 103, STAT1 act 103, APP 5'UTR act -27 and NF-kB expr up 4.7*.
COc1ccc(/C(N)=N/OC(=O)Cc2cccs2)cc1 was read as STAT1 inh -44, STAT3 blocker -9, STAT3 act 105, STAT1 act 139*, APP 5'UTR act 65 and NF-kB expr up 2.7.
Screening Cn1c(=NC(=O)COc2ccccc2)sc2ccccc21 returned STAT1 inh -51, STAT3 blocker -2, STAT3 act 106, STAT1 act 148*, APP 5'UTR act 58 and NF-kB expr up 3.6*.
For CNC(=O)c1cc2c(s1)CCCCCC2 the results were STAT1 inh 0, STAT3 blocker 6, STAT3 act 98, STAT1 act 100, APP 5'UTR act -7 and NF-kB expr up 1.1.
CCOC(=O)Nc1nc(-c2ccccc2)c(C(=O)c2ccc(Cl)cc2)s1 was read as STAT1 inh -8, STAT3 blocker -4, STAT3 act 103, STAT1 act 108, APP 5'UTR act -94 and NF-kB expr up 3.9*.
Screening Cc1ccc(/C=C/C(=O)Nc2nc3ccccc3[nH]2)cc1 returned STAT1 inh -32, STAT3 blocker -15, STAT3 act 115, STAT1 act 129*, APP 5'UTR act 180* and NF-kB expr up 2.
Screening Cc1nc2ccccn2c1C(=O)OCC#N returned STAT1 inh -7, STAT3 blocker 15, STAT3 act 93, STAT1 act 106, APP 5'UTR act 23 and NF-kB expr up 1.2.
`CC(NS(=O)(=O)c1cccc(Cl)c1)C(=O)Nc1ccc(-c2nc3ccccc3s2)cc1` (configuration not stated) gave STAT1 inh -25, STAT3 blocker -15, STAT3 act 113, STAT1 act 123, APP 5'UTR act 46 and NF-kB expr up 1.5.
For Cc1c(Br)c([N+](=O)[O-])nn1CCCC(=O)NC(C)c1ccccc1 (configuration not stated) the results were STAT1 inh 5, STAT3 blocker 13, STAT3 act 96, STAT1 act 94, APP 5'UTR act 8 and NF-kB expr up 0.93.
`CCOC(=O)N1CCN(C(=O)c2ccc3c(=O)n(Cc4ccccc4)c(=S)[nH]c3c2)CC1` gave STAT1 inh -6, STAT3 blocker -1, STAT3 act 104, STAT1 act 106, APP 5'UTR act 0 and NF-kB expr up 0.9.
For Cc1nn(-c2ccc(Cl)nn2)c(=O)c2ccccc12 the results were STAT1 inh -31, STAT3 blocker 15, STAT3 act 92, STAT1 act 125, APP 5'UTR act 21 and NF-kB expr up 1.5.
For CC1CC1C(=O)Nc1nc(-c2cccs2)c(-c2cccs2)s1 (configuration not stated) the results were STAT1 inh 8, STAT3 blocker -26, STAT3 act 125, STAT1 act 93, APP 5'UTR act -15 and NF-kB expr up 1.
COCC(C)n1c(C)cc(C(=O)CSc2nc3ccccc3c(=O)[nH]2)c1C (configuration not stated) was read as STAT1 inh 16, STAT3 blocker 29, STAT3 act 80, STAT1 act 85, APP 5'UTR act 0 and NF-kB expr up 0.98.
CC(C)CCNC(=O)c1ccc(Cl)c(NC(=O)Cc2ccccc2)c1 was read as STAT1 inh 0, STAT3 blocker 2, STAT3 act 101, STAT1 act 100, APP 5'UTR act 13 and NF-kB expr up 1.2.
`COc1ccc(-n2c(C)cc(-c3csc(N)n3)c2C)cc1` gave STAT1 inh 3, STAT3 blocker -5, STAT3 act 108, STAT1 act 97, APP 5'UTR act -3 and NF-kB expr up 0.88.
Screening CC(C)(C)C(=O)Nc1ccc(N=Nc2ccccc2)cc1 returned STAT1 inh 67*, STAT3 blocker 88*, STAT3 act 28, STAT1 act 37, APP 5'UTR act 114 and NF-kB expr up 1.1.
Screening COc1ccc(-n2nc(C(=O)NCC(=O)N3CCN(c4ccccn4)CC3)c3ccccc3c2=O)cc1 returned STAT1 inh -41, STAT3 blocker -2, STAT3 act 105, STAT1 act 137*, APP 5'UTR act 33 and NF-kB expr up 1.
`O=C1c2ccccc2-c2nc3ccccc3nc21` gave STAT1 inh -35, STAT3 blocker -8, STAT3 act 104, STAT1 act 132*, APP 5'UTR act 11 and NF-kB expr up 1.5.
